The record followed here is ChEMBL document CHEMBL1240369, “Antiviral efficacy of the novel compound BIT225 against HIV-1 release from human macrophages” (Antimicrob Agents Chemother, 2010).

SMILES strings stand for the structures. Activity calls are given as the source filed them. No cut-off for these calls is given here.

A short description of data set [1]: Cytotoxicity against human TZM-bl cells assessed as cell viability up to 20 uM by MTT assay. It is filed as cell-based.
The nature of data set [2]: Selectivity index, ratio of TC50 for human MDM cells to EC50 for HIV1 1064.52 infected in human MDM cells. As to conditions: read-out: Selectivity Index. The class given is toxicity, cell-based.
Data set [3] in a line: Selectivity index, ratio of TC50 for human MDM cells to EC50 for HIV1 MDR3761 infected in human MDM cells. The class given is toxicity, cell-based. The settings on record: read-out: Selectivity Index.
Data set [4] deals with MDM. The data set is described as follows: Inhibition of Vpu ion channel in 0.05 MOI HIV1 Ba-L infected in 14 days differentiated human MDM cells assessed as number of gag copy. The class given is cell-based. The settings on record: Human immunodeficiency virus 1. A digest of the protocol: (§1)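 MDM differentiated for 7, 10 or 14 days were infected with HIV-1 Ba-L across a range of MOIs, washed three times with PBS and cultured 7 days with 10 μM compound or equal-volume DMSO. On day 7 postinfection, supernatant RT activity was measured (and infectivity on TZM-bl cells). Cell lysates went to real-time PCR for LTR-gag DNA, normalised to albumin copies.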

In data set [5] the test system is MDM. The data set is described as follows: Inhibition of Vpu ion channel in 0.001 to 0.01 MOI HIV1 Ba-L infected in 10 days differentiated human MDM cells assessed as viral inhibition by RT assay. The class given is cell-based. The settings on record: Human immunodeficiency virus 1. The gist of the method: as §1
The subject of data set [6] is MDM. The data set is described as follows: Inhibition of Vpu ion channel in 0.05 MOI HIV1 Ba-L chronically infected in 7 days differentiated human MDM cells assessed as reverse transcriptase activity after 21 days. It is filed as cell-based. As to conditions: Human immunodeficiency virus 1. A digest of the protocol: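 Chronic infection model: MDM were incubated with HIV-1 Ba-L for 3 h and left 7 days unwashed, then washed three times and given a single 10 μM dose (DMSO control). Supernatants were sampled routinely for RT activity. In the washout arm, compound was removed and cells kept drug-free for an additional 20 days.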

The subject of data set [7] is Human immunodeficiency virus 2. The data set is described as follows: Antiviral activity against 0.05 MOI HIV2 noncytopathic strain chronically infected in 7-14 days differentiated human MDM cells assessed as viral inhibition measured after 7 days. It is filed as functional. A digest of the protocol: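 Day 14 MDM from three seronegative donors were infected at MOI 0.05 for 7 days, then washed free of extracellular virus. Cultures then ran a further 7 days with or without 10 μM BIT225, from day 21. Day 28 supernatants were assayed by RT activity ELISA. Percent inhibition was taken versus untreated controls, as mean of three donors.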

Data set [8] relates to Human immunodeficiency virus 1. Briefly: Antiviral activity against HIV1 Ba-L in human MDM assessed as inhibition integration of virus to host cell genome at 10 nM by RT assay. The settings on record: Human immunodeficiency virus 1, Ba-L. The class given is functional.
Data set [9] concerns the target Protease (Human immunodeficiency virus 1) (UniProt Q9YQ12). The data set is described as follows: Inhibition of HIV1 protease assessed as substrate cleavage by cell free assay. The gist of the method:
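Cell-free fluorometric protease assay: compound (1–100 μM) was premixed with 2 μM quenched HIV-1 protease substrate 1. Background fluorescence (ex 340/em 490 nm) was read every 5 s for 5 min. HIV-1 protease was then added at 1.5% and cleavage followed for a further 5 min. LPV and EFV served as controls.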

Data set [10] relates to Human immunodeficiency virus 1. Briefly: Antiviral activity against HIV1 Ba-L in 14 days differentiated human MDM assessed as decrease in intracellular p24 level at 10 uM after 7 days by Western blot analysis. It is filed as functional, organism-based. A digest of the protocol:
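Day 14 MDM were chronically infected with HIV-1 Ba-L, then given 10 μM compound or DMSO and harvested on day 28. Lysates with equal total protein (checked by β-actin) were run on a 10% polyacrylamide gel and blotted to nitrocellulose. Blots were probed with HIV-1-seropositive human serum, then HRP anti-human IgG.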

Data set [11] has as its system MT2. The data set is described as follows: Inhibition of Vpu ion channel in 0.05 MOI HIV1 infected in MT2 cells assessed as viral inhibition measured after 7 days by […]. The settings on record: Human immunodeficiency virus 1.
Data set [12] has as its system PBMC. The data set is described as follows: Inhibition of Vpu ion channel in 0.05 MOI HIV1 NL4-3 infected in human PBMC cells assessed as viral inhibition measured at 5 uM after 7 days by […]. The settings on record: Human immunodeficiency virus 1.
In data set [13] the test system is PBMC. Briefly: Inhibition of Vpu ion channel in 0.05 MOI HIV1 NL4-3 infected in human PBMC cells assessed as viral inhibition measured at 10 uM after 7 days by […]. As to conditions: Human immunodeficiency virus 1.

Sequence of Protease (Human immunodeficiency virus 1) (Q9YQ12 as listed by the source): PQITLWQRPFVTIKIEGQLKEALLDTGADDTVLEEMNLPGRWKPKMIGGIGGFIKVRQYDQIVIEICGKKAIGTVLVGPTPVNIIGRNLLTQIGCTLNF

As for `Cn1cc(-c2cccc3cc(C(=O)NC(=N)N)ccc23)cn1`, the results for the Activity result in [1] and in data set [6] were “Non-toxic” and less than 2 U/ml, respectively. The selectivity ratio is 61.9 in [2] and 39.3 in data set [3]. In addition, the outcome in data set [4] and in data set [10] was Active. For the same molecule, the inhibition came out at 82% in data set [5], 38.8% in [11], 25.7% in data set [12] and 56.8% in [13]. Besides, in data set [7], the “inhibition (INH)” value was 13.4%. The inhibition at 0.01 µM in data set [8] was determined as 99%. Besides, in data set [9], the outcome was inactive.
